# XBP1 UPR activ: activators of adaptive XBP1 UPR arm, primary screen, cell-based, CHO-XBP1 luciferase reporter, luminescence, uHTS. IRE1-XBP1 UPR activation; percent of tunicamycin response, DMSO as zero. activation, % at 20 µM. hit rate 0.33% among 330,000. AID 463104, 2010;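 active means versus positive control, 20 µM dose yields 30% or more activation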;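 further: 100% = tunicamycin at 10 µg/mL and 0% = DMSO only wells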
#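 Material: CHO-XBP1 cells stably carrying IRE1-XBP1-driven luciferase reporter / Amount: 1000 cells per well / Compound: 20 µM, 1% DMSO / Times: 6 h treatment, 37 °C / Detection: luciferase luminescence / Measure: % activation of reporter signal versus tunicamycin and DMSO controls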
# CHOP inhibitor: inhibitors of CHOP promoter induction, primary screen, cell-based, unfolded protein response, luciferase reporter | AID 2732, 2010 | CHO-K1 CHOP-promoter luciferase, tunicamycin-induced, 15-18 h | hit rate 3.8% among 220,000 | inhibition, % at 10 µM;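 active means compounds that reduced the stress-induced luciferase reporter signal by more than about 70% of percent inhibition, limit read from the data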;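 further: 0% = tunicamycin plus vehicle and 100% = wells without tunicamycin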
# hiPSC survival: enhancers of single-cell hiPSC survival, primary screen, ATPlite luminescence | 100% = ROCK inhibitor wells, 0% = DMSO | survival enhancement, % at 20 µM | hit rate 0.044% among 360,000 | AID 602274, 2012; in the data active means survival enhancement above about 18%;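 further: cells exposed to compounds for 16 hours before the ATP read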
# Cardio protect: cardioprotection against H2O2-induced cell death, primary screen, uHTS, H9c2 cells, ATPLite luminescence; protection from H2O2 cell death, % at 20 µM; hit rate 0.63% among 360,000; AID 588492, 2011; H9c2 cardiomyocytes, H2O2 injury protection, 2 h;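 active means compounds giving at least 50% protection of heart cells from peroxide-induced death in the single-dose screen, raw or plate-pattern-corrected value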;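 further: 0% = DMSO wells with peroxide and 100% = DMSO wells without peroxide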
# CHOP UPR activ: activators of apoptotic CHOP UPR arm, primary screen, cell-based, CHO-CHOP luciferase reporter, luminescence, uHTS. hit rate 0.34% among 330,000. activation, % at 10 µM. AID 449763, 2010. UPR activation; percent of tunicamycin response over DMSO baseline;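 active means at 10 µM dose, activation of 40% or more, normalized to positive control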;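 further: 100% = tunicamycin at 10 µg/mL and 0% = DMSO alone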
#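 Evaluation: % reporter activation, DMSO baseline versus tunicamycin full activation; System: CHO-CHOP luciferase reporter cell line; Input: 500 cells/well; Incubation: 6 h compound treatment, 37 °C; Measured by: Steady-Glo luciferase luminescence; Dosing: one dose, 10 µM in 0.5% DMSO; Buffer or medium: F12 medium, 10% FBS; Benchmarks: positive tunicamycin 10 µg/mL, negative DMSO alone.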
# XBP1 UPR conf: IRE1-XBP1 UPR arm activators, confirmation, cell-based, CHO-XBP1 luciferase reporter, luminescence, single concentration | shares compounds with XBP1 UPR activ | activation, % at 20 µM | hit rate 63% among 1,000;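 active means reporter signal at least 30% of the positive control's activation in two or more of four replicate wells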;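 further: plate controls were DMSO negative control for no effect and tunicamycin 10 µg/mL positive control for full effect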
# * = called active by the depositor; . = not tested or not shown; ! = a repeat was not active. The entries come from a sample that favours hits as a whole.
SMILES,XBP1 UPR activ,CHOP inhibitor,hiPSC survival,Cardio protect,CHOP UPR activ,XBP1 UPR conf
Cc1ccccc1-c1nc2cc(Cl)ccc2c(=O)o1,48.6*,.,-0.5,-4.8,-0.2,15.7
N=c1c2c(n(Cc3ccc(F)cc3)c3c1CCC3)CCC2,148.8*,3.7,-1.7,-7.4,-2.1,0.8
CC1=C(C(=O)N2CCOCC2)CC(CC(=O)NC2CCCCC2)C(=O)N1Cc1ccc(C(C)(C)C)cc1 (stereo not given),.,.,0.0,1.9,.,.
C[C@H](CO)N1C[C@H](C)[C@H](CN(C)C(=O)c2ccccc2F)Oc2ncc(Br)cc2C1=O,.,.,-0.4,0.2,.,.
C=CCn1c(SCc2nc3ccccc3c(=O)[nH]2)nc2sc3c(c2c1=O)CCCC3,131.5*,-12.4,.,.,0.1,-1.3
COC(=O)c1sccc1NC(=O)c1cc(-c2cccc(C)c2)nc2ccccc12,63.7*,27.8,-1.2,4.2,-1.2,79.5*
CCn1c(=O)c(C(=O)NCCc2ccc(Cl)cc2)c(O)c2ccccc21,-2.3,.,0.3,30.4,-0.8,.
O=C(NCCCn1ccnc1)c1nn2c(C(F)(F)F)cc(-c3ccc(Br)cc3)nc2c1Cl,36.7*,43.2,-1.5,28.5,1.6,94.1*
Cc1cc(C)c(NC(=O)CSc2nc(COc3ccccc3)nc3ccccc23)c(C)c1,52.7*,91.2*,-0.2,-3.1,1.2,46.5*
O=C(C#Cc1ccccc1)c1ccccc1,.,.,-4.8,-10.7,.,.
CSc1ccccc1NC(=O)c1cc(-c2cccnc2)nc2ccc(Br)cc12,31.5*,104.1*,-0.4,11.7,1.1,65.7*
Cc1cc(NC(=O)/C=C/c2ccc(F)cc2)n(-c2nc3ccccc3[nH]2)n1,9.1,-5.9,-2.3,-21.6,6.7,.
COc1ccc2cc3c(N)nn(C(=O)C4CCC(C(C)(C)C)CC4)c3nc2c1 (stereo not given),111.4*,67.0,-0.8,-20.4,-2.9,36.9*
Cc1cccc(N2CCN(C3CCCCC3NS(=O)(=O)c3ccccc3)CC2C)c1 (stereo not given),-6.6,.,-0.1,-11.7,0.1,.
O=C(NNC(=O)c1cccnc1SCc1cccc([N+](=O)[O-])c1)c1ccc(F)cc1,0.2,19.1,1.8,2.4,1.5,.
COC(=O)C[C@H](NC(=O)Cn1cc(C)c(=O)[nH]c1=O)C(=O)OC,.,.,-1.0,9.6,.,.
Cc1ccccc1NC(=O)CSc1nc(COc2ccccc2)nc2ccccc12,-2.6,26.2,0.5,1.7,0.5,.
Cc1ccc(NC(=O)CSc2nc3nn(-c4ccccc4)c(=O)c-3c3n2CCCCC3)cc1F,0.3,.,-0.1,-0.9,3.8,.
O=C(/C=C/[C@H]1O[C@@H](n2cnc3c(NC(=O)c4ccccc4)ncnc32)[C@H](O)[C@@H]1O)NCC1CCCCC1,.,.,-1.5,-15.0,.,.
Cc1ccc(Nc2nc(NCCO)c3ccccc3n2)cc1C,39.0*,.,0.2,-17.9,13.6,39.1*
CC1(C(=O)NC2CCCC2)CCC(=O)N1CCOc1ccccc1 (stereo not given),.,.,2.8,3.0,.,.
CC(C)C[C@H]1CN(CCCC[C@H]2CNC(=O)C(=O)N2Cc2ccccc2)C(=O)C(=O)N1CC1CCCCC1,.,.,-0.3,.,.,.
O=C(CSc1nnc(-c2cccs2)n1-c1ccccc1)c1ccc2c(c1)OCCO2,61.1*,.,0.6,-1.1,15.0,22.0
CCOC(=O)c1c(NC(=O)CSc2nnc3c(n2)[nH]c2ccc(F)cc23)sc(C(C)=O)c1C,62.0*,2.7,0.2,-3.8,14.6,50.6*
Cc1ccc(OCC(O)C(C)NC(C)C)c2c1CCC2 (stereo not given),.,-3.6,.,.,.,.
COc1ccc(/C=C2\SC(=S)N(CCCC(=O)Nc3cc(C)on3)C2=O)cc1OC,41.6*,.,1.9,-9.8,0.6,2.4
CC1CCC(C(C)C)C(OC(=O)Cn2c(-c3ccc(Br)cc3)[n+](C)c3ccccc32)C1 (stereo not given),109.1*,90.2*!,-3.6,-20.5,18.7,108.4*
